Source: publication PMC7982424 (Acta Pharmaceutica Sinica. B, 2020)

Key:
[1] = Microsomal stability assay, mouse liver microsomes; format: in vitro ADME; conditions: mouse, pH 7.4
[2] = Microsomal stability assay, human liver microsomes; format: in vitro ADME; conditions: human, pH 7.4
Cytotoxicity assay = format: cell-based; conditions: human, TZM-GFP cells
Summary of the method: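 TZM-GFP cells were plated at 1 × 10^4 cells per well and exposed continuously to increasing concentrations of test compound for 72 h. Viable cells were counted by XTT. CC50 came from a log(inhibitor) vs normalized response, variable-slope fit for each independent assay, then averaged. Runs were in duplicate across at least two independent experiments; mean ± SD.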

HIV-1NL4-3 = assay: Anti-HIV-1 assay in TZM-GFP cells; format: cell-based
Summary of the method: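 TZM-GFP cells seeded at 1 × 10^4 per well; after 24 h, medium replaced with test compound at 20 μmol/L, with actives retested at 2 μmol/L. HIV-1NL4-3 (HEK 293FT-transfection stock, MT2-propagated, PEG-concentrated) added at MOI 1 24 h later. After 48 h, GFP-positive cells counted by imaging; inhibition relative to DMSO controls. Duplicates, at least two independent experiments.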

## CN(C(=O)[C@H](Cc1ccccc1)NC(=O)CNC(=O)c1ccccc1)c1ccccc1 [Compound 18, (S)-N-(2-((1-(Methyl(phenyl)amino)-1-oxo-3-phenylpropan-2-yl)amino)-2-oxoethyl)benzamide]
[1]
  half-life at 1 μmol/L: 3.6 min
[2]
  half-life at 1 μmol/L: 15 min
Cytotoxicity assay
  CC50 at 72 h: > 50 µM
HIV-1NL4-3; Human immunodeficiency virus 1, read-out: Inhibition at 2 μmol/L
  inhibition at 2 µM: 15%
HIV-1NL4-3; Human immunodeficiency virus 1, read-out: Inhibition at 20 μmol/L
  inhibition at 20 µM: 96%
